From ChEMBL document CHEMBL4393719, “Tetrahydro-3-benzazepines with fluorinated side chains as NMDA and σ1 receptor antagonists: Synthesis, receptor affinity, selectivity and antiallodynic activity” (Eur J Med Chem, 2019) come the findings set out here.

Data set [1] is filed under the species Sus scrofa. The note with it: at 1 µM.
Another data set is filed under the species Homo sapiens. Kind of data set: Displacement of [3H] ifenprodil from GluN2B/GluN1a (unknown origin) expressed in mouse L(tk-) cell membranes at 10^-10 to 10^-5 mol/L incubated for 120 mins by scintillation counting method relative to control. Put shortly:
(§1)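 Membranes from mouse L(tk-) cells co-transfected with dexamethasone-inducible GluN1a/GluN2B (1:5), induced 24 h with 4 μM dexamethasone plus 4 μM ketamine.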
(Displacement assays read how much labelled ligand stays bound in the presence of the test substance.)

Data set [2] addresses Sigma non-opioid intracellular receptor 1 (Cavia porcellus) (UniProt Q60492). Kind of data set: Displacement of [3H]-(+)-pentazocine from sigma1 receptor in guinea pig brain cortex membranes at 10^-10 to 10^-5 mol/L incubated for 120 mins by scintillation counting method relative to control. The format is cell membranes.
The target in data set [3] is Sigma intracellular receptor 2 (Rattus norvegicus) (UniProt Q5U3Y7). Kind of data set: Displacement of [3H]-di-o-tolylguanidine from sigma2 receptor in rat liver membranes at 10^-10 to 10^-5 mol/L incubated for 120 mins by scintillation counting method relative to control. The format is cell membranes.
A further data set concerns Mus musculus. Kind of data set: Antiallodynic activity in CD-1 mouse model of capsaicin-induced mechanical allodynia assessed as increase in paw withdrawal threshold at 32 mg/kg, sc administered 30 mins before capsaicin addition and measured after 15 mins by von-Frey test. It is filed as functional, organism-based. Put shortly:
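Female CD-1 mice given compound or HPMC vehicle sc 30 min before intraplantar capsaicin (1 µg in 20 µL, 1% DMSO). 15 min later, electronic von Frey punctate stimulus (0.5 g) at least 5 mm from injection site; paw withdrawal latency, three trials 30 s apart, 50 s cutoff. % antiallodynic effect = [(LTD−LTS)/(CT−LTS)]×100; 6-8 mice per group, ANOVA with Bonferroni.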

The target of data set [4] is Sodium-dependent noradrenaline transporter (Homo sapiens) (UniProt P23975). Put plainly: Displacement of [3H]nisoxetine from recombinant human norepinephrine transporter at 1 uM after 60 mins by scintillation counting method relative to control. Put shortly:
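Human NET-enriched membranes (1 μg), 5 nM [3H]nisoxetine in 50 mM Tris-HCl, 120 mM NaCl, 5 mM KCl, pH 7.4, 1% DMSO final; 60 min at 4 °C; 10 μM desipramine for nonspecific binding. Single 1 μM compound; filtration, displacement of radioligand.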

Data set [5] deals with Sodium-dependent serotonin transporter (Homo sapiens) (UniProt P31645). Put plainly: Displacement of [3H]imipramine from human serotonin transporter at 1 uM after 30 mins by scintillation counting method relative to control. Put shortly:
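Human SERT-enriched membranes (3.5 μg) incubated 30 min at 27 °C with 3 nM [3H]imipramine in Tris-HCl/120 mM NaCl/5 mM KCl pH 7.4, 0.1% DMSO; 200 μM imipramine for nonspecific binding. Compound at 1 μM; displacement after filtration.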

Data set [6] addresses T1, Sigma intracellular receptor 2 (Rattus norvegicus, UniProt Q5U3Y7).
T1 sequence (Q5U3Y7 whole entry): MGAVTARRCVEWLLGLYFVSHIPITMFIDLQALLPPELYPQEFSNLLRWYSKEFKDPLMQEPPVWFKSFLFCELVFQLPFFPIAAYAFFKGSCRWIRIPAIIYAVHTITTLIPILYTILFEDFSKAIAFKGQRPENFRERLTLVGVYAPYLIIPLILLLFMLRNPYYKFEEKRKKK
Put plainly: Displacement of [3H]-di-o-tolylguanidine from sigma2 receptor in rat liver membranes incubated for 120 mins by scintillation counting method. The format is cell membranes.

The nature of data set [7]: Drug metabolism in mouse liver microsomes at 1 uM incubated for 1 hr in presence of NADPH by UPLC-MS analysis. It is filed as ADME, Microsome. The note with it: read-out: Drug metabolism. Put shortly: (§2)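 Liver microsomes, compound 1 µM, 37 °C for 1 h in 50 mM Na/K phosphate pH 7.4, 3 mM MgCl2, NADPH-regenerating system, CYP 0.3 nmol/mL. Aliquots at 0, 10, 20, 40, 60 min quenched with cold acetonitrile, supernatants by UPLC-MS/MS; % parent remaining at end reported. Terfenadine as positive control.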
A general note: Liver microsomes are a subcellular fraction often used to study metabolism.

Data set [8] in a line: Displacement of [3H] ifenprodil from GluN2B/GluN1a (unknown origin) expressed in mouse L(tk-) cell membranes incubated for 120 mins by scintillation counting method. The arrangement: species or system Homo sapiens. Put shortly:
as §1

Data set [9] addresses Sodium-dependent dopamine transporter (Homo sapiens) (UniProt Q01959). Put plainly: Displacement of [3H]GBR12935 from human DAT at 1 uM after 120 mins by scintillation counting method relative to control. Put shortly: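 DAT-enriched human membranes (5 µg), 2 nM [3H]GBR12935 in 50 mM Tris-HCl/100 mM NaCl pH 7.4, 0.1% DMSO, 120 min at 4 °C; 10 µM GBR12909 for nonspecific binding. Compound at 1 µM; displacement measured after filtration.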

Another data set deals with CYP2D6 (Homo sapiens, UniProt P10635). Kind of data set: Inhibition of recombinant human CYP2D6 at 1 uM by fluorescence probe substrate-based flurometric analysis. The format is ADME.
The target in data set [10] is 5-hydroxytryptamine receptor 1A (Homo sapiens) (UniProt P08908). Kind of data set: Displacement of [3H]8-OH-DPAT from human 5HT1A receptor at 1 uM incubated for 2 hrs scintillation counting method relative to control. In a few lines: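 Human 5-HT1A-enriched membranes (10 μg), 2 nM [3H]-8-OH-DPAT, 50 mM Tris-HCl/5 mM MgCl2 pH 7.4, 0.1% DMSO final, 2 h at 37 °C; 10 μM 5-HT for nonspecific binding. Compound at 1 μM; radioligand displacement read after GF/C filtration.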

For data set [11], the target named is Histamine H1 receptor (Homo sapiens) (UniProt P35367). Put plainly: Displacement of [3H]pyrilamine from human recombinant histamine H1 receptor at 1 uM after 90 mins by scintillation counting method relative to control. In a few lines: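 Human H1 receptor-enriched membranes (25 μg) with 2.4 nM [3H]pyrilamine in Na+/K+ phosphate buffer pH 7.4, 0.1% DMSO, 90 min, 25 °C; 10 μM triprolidine for nonspecific binding. Single 1 μM test concentration; filtration-based readout of displacement.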

Data set [12] has as its target Alpha-1A adrenergic receptor (Homo sapiens) (UniProt P35348). Kind of data set: Displacement of [3H]prazosin from human adrenergic alpha1A receptor at 1 uM after 90 mins by scintillation counting method relative to control. In a few lines: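 α1A adrenoceptor-enriched human membranes (10 µg), 0.2 nM [3H]prazosin in 50 mM HEPES, 5 mM MgCl2, 1 mM CaCl2, 0.2% BSA, pH 7.4; 90 min at 25 °C; 1 µM prazosin for nonspecific binding. Compound tested at 1 µM; bound ligand collected by filtration.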

Data set [13] is described as follows: Drug metabolism in human liver microsomes at 1 uM incubated for 1 hr in presence of NADPH by UPLC-MS analysis. The format is ADME, Microsome. The following applies: read-out: Drug metabolism. Put shortly:
as §2

The subject of data set [14] is HepG2. Put plainly: Cytotoxicity against human HepG2 assessed as reduction in cell viability at 1 to 100 uM after 20 hrs by neutral red uptake assay. The format is cell-based. The note with it: hepg2, 20 h. Put shortly: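 HepG2 seeded 3 x 10^4/well, 24 h, then 20 h serum-free exposure at 1, 10 or 100 µM. Neutral red 50 µg/mL for 3 h, washed, dye extracted with 50% ethanol/1% acetic acid, OD 550 nm. IC50 assigned as lowest concentration reaching ≥50% cytotoxicity against untreated cells; n = 4 (duplicate, two assays).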

Data set [15] has as its system HepG2. Kind of data set: Cytotoxicity against human HepG2 assessed as reduction in cell viability at 1 to 100 uM after 20 hrs by MTT assay. It is filed as cell-based. The note with it: hepg2, 20 h. In a few lines: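 HepG2 cells, 3 x 10^4/well, grown 24 h in MEM/10% FBS, then exposed 20 h in serum-free medium to compound at 1, 10, 100 µM (from DMSO solutions). MTT 0.5 mg/mL for 4 h, formazan dissolved in DMSO, OD 550 nm. IC50 taken as lowest concentration giving ≥50% cytotoxicity versus untreated cells; duplicates in two assays (n = 4).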
(Tetrazolium assays rely on reduction of a dye to a coloured formazan, in cell work by metabolically active cells.)

Data set [16] deals with 5-hydroxytryptamine receptor 2B (Homo sapiens) (UniProt P41595). Put plainly: Displacement of [3H]-LSD from recombinant human 5HT2B receptor at 1 uM after 30 mins by scintillation counting method relative to control. Put shortly:
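Human 5-HT2B-enriched membranes (5 µg), 1 nM [3H]LSD in 50 mM Tris-HCl, 4 mM CaCl2, 1% ascorbic acid, pH 7.4, 0.1% DMSO; 30 min, 37 °C; 50 µM 5-HT for nonspecific binding. Single 1 µM compound concentration; displacement after filtration.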

Data set [17] concerns the target Delta-type opioid receptor (Homo sapiens, UniProt P41143). Kind of data set: Inhibition of DOR (unknown origin).
Data set [18] has as its target T2, Mu-type opioid receptor (Homo sapiens, UniProt P35372). Kind of data set: Displacement of [3H]DAMGO from human MOR expressed in CHO-K1 cells membranes after 60 mins by micro beta scintillation counting method. The format is cell membranes. In a few lines:
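Human MOR in CHO-K1 membranes (20 µg) with 1 nM [3H]DAMGO in 50 mM Tris-HCl, 5 mM MgCl2, pH 7.4, 27 °C for 60 min. Test compound at five concentrations; 10 µM naloxone defines nonspecific binding. Filtered, washed thrice with ice-cold 10 mM Tris-HCl, counted by liquid scintillation.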

The target of data set [19] is Voltage-gated inwardly rectifying potassium channel KCNH2 (Homo sapiens, UniProt Q12809). Put plainly: Inhibition of human ERG expressed in CHO cells at -80 mV holding potential by automated patch clamp electrophysiology assay. It is filed as cell-based.
In data set [20] the target is Sigma non-opioid intracellular receptor 1 (Cavia porcellus, UniProt Q60492). It is filed as cell membranes.
Data set [21] is described as follows: Stability of compound in phosphate buffer at pH 7.4 after 24 hrs by HPLC analysis. The format is physicochemical. The following applies: pH 7.4, 24 h. In a few lines:
(§3)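 Compound (25 μL of 10 mM DMSO stock) added to 1 mL aqueous buffered solution, pH 2 or pH 7.4, stirred 24 h at room temperature, analyzed by HPLC-MS; deemed stable if peak area remained 95–105%.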

Data set [22] has as its target T2, Mu-type opioid receptor. Put plainly: Agonist activity at MOR (unknown origin) by cAMP assay. It is filed as functional.
Data set [23] is described as follows: Drug metabolism in rat liver microsomes at 1 uM incubated for 1 hr in presence of NADPH by UPLC-MS analysis. It is filed as ADME, Microsome. The following applies: read-out: Drug metabolism. Put shortly: as §2
Data set [24] is described as follows: Stability of compound in aqueous HCl solution at pH 2 after 24 hrs by HPLC analysis. It is filed as physicochemical. The note with it: buffer, pH 2, 24 h. Put shortly: as §3
The target in data set [25] is Kappa-type opioid receptor (Homo sapiens, UniProt P41145). Kind of data set: Inhibition of KOR (unknown origin).
The species entered for data set [26] is Sus scrofa. Kind of data set: Displacement of [3H]-(+)-MK-801 from NMDA PCP binding site in pig brain cortex membrane at 10 uM incubated for 180 mins by scintillation counting method relative to control. It is filed as cell membranes.

Active and inactive are the calls of the source.

T2 sequence (P35372 whole entry): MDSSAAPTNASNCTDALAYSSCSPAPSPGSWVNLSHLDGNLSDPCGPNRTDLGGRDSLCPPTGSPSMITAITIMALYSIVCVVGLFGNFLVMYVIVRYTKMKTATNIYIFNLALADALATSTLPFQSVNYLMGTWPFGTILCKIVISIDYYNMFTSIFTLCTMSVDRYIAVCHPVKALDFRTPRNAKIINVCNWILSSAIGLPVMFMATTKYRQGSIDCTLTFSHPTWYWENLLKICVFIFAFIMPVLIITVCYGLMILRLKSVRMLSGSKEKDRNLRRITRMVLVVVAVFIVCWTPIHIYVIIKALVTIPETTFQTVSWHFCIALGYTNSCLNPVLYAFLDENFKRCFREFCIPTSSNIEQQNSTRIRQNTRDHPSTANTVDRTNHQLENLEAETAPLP
Sequence of 5-hydroxytryptamine receptor 2B (Homo sapiens) (P41595 whole entry): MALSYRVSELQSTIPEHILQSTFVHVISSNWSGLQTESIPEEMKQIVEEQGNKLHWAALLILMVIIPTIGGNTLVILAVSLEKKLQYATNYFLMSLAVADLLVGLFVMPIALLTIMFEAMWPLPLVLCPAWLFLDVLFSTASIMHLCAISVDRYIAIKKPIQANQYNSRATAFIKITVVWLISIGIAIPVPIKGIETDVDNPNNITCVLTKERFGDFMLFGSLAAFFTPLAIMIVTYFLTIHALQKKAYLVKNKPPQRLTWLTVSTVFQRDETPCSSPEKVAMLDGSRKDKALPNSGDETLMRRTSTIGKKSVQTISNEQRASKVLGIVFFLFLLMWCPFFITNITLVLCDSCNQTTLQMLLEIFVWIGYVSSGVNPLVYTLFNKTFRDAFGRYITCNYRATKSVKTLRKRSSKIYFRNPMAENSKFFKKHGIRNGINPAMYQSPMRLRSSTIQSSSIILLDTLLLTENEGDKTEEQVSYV
Sequence of Kappa-type opioid receptor (P41145 whole entry): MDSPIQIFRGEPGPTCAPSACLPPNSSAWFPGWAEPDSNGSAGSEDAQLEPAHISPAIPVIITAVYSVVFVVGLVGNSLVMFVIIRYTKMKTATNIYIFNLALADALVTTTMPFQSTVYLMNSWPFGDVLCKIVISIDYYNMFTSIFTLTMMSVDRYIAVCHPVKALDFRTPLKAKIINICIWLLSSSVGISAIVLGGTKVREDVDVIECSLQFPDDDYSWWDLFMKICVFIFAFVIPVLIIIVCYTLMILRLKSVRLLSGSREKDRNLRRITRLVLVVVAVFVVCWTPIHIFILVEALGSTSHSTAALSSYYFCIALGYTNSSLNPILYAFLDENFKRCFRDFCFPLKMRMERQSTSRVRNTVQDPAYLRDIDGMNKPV
Sequence of Sigma non-opioid intracellular receptor 1 (Cavia porcellus) (Q60492 whole entry): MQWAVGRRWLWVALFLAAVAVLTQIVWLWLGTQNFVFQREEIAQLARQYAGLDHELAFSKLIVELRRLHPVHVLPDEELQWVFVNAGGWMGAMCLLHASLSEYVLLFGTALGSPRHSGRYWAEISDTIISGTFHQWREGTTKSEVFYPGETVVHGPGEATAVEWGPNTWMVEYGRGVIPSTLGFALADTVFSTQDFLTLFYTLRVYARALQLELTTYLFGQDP
Sequence of Sigma non-opioid intracellular receptor 1 (Q60492 whole entry): as above
Sequence of Sodium-dependent dopamine transporter (Homo sapiens) (Q01959 whole entry): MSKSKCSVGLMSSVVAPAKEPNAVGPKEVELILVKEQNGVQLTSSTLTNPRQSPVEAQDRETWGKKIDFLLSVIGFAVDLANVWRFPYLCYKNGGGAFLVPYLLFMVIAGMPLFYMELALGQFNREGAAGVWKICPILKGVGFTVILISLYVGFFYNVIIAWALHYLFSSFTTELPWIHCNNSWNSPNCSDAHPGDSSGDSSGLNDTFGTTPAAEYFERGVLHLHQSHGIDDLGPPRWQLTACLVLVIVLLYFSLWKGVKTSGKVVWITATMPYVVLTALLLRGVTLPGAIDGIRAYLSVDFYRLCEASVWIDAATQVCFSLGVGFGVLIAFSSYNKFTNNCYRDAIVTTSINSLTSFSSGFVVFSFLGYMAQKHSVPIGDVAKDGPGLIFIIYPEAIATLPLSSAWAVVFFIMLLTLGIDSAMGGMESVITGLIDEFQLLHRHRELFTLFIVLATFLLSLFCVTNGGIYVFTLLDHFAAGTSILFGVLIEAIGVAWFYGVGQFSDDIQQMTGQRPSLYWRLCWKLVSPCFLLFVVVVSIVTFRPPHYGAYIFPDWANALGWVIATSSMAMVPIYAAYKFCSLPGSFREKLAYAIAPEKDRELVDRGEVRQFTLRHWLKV
Sequence of Sodium-dependent serotonin transporter (Homo sapiens) (P31645 whole entry, looked up): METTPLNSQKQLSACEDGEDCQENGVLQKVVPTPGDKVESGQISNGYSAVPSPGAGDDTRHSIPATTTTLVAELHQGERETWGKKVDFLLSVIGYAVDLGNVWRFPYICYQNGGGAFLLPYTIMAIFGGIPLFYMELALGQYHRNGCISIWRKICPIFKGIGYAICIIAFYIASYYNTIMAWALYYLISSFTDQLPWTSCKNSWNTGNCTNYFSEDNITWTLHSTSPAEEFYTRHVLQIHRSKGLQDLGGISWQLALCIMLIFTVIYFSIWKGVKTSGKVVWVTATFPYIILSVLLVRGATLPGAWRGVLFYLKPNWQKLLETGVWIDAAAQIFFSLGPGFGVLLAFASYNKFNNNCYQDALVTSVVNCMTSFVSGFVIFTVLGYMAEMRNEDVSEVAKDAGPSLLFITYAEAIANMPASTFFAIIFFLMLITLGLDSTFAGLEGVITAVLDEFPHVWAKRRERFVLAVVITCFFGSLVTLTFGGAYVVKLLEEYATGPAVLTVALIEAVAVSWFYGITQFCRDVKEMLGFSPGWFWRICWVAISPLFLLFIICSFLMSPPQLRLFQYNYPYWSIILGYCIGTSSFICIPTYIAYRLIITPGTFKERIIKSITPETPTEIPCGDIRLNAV
Sequence of CYP2D6 (P10635 whole entry): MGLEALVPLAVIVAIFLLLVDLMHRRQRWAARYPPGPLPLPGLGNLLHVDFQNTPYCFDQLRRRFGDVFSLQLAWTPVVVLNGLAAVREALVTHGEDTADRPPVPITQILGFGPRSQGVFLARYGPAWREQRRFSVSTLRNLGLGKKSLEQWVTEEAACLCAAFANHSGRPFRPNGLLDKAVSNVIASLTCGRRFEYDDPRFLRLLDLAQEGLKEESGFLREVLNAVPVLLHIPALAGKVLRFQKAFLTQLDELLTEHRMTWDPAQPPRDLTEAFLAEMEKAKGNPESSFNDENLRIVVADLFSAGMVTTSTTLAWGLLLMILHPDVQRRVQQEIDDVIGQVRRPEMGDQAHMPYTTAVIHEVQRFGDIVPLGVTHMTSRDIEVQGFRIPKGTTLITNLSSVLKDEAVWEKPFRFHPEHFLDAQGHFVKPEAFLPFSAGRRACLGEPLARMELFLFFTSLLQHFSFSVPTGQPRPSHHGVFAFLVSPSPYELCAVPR
Sequence of Sodium-dependent noradrenaline transporter (Homo sapiens) (P23975 whole entry): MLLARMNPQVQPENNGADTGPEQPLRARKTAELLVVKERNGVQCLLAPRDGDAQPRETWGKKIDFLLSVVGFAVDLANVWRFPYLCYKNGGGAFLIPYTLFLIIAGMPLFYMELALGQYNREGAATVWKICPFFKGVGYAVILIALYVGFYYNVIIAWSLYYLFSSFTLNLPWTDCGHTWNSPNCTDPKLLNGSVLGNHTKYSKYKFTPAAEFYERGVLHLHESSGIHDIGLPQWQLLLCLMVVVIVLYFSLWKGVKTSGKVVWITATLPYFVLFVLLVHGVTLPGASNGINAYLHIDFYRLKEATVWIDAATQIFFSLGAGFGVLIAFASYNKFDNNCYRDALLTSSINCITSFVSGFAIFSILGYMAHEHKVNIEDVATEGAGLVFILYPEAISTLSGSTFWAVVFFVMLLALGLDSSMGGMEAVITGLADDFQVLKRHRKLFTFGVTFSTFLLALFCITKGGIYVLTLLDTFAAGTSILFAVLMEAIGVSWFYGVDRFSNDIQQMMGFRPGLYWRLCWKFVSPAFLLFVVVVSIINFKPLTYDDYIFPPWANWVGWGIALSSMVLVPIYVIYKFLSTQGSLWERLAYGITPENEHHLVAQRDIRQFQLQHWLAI
Sequence of 5-hydroxytryptamine receptor 1A (Homo sapiens) (P08908 whole entry): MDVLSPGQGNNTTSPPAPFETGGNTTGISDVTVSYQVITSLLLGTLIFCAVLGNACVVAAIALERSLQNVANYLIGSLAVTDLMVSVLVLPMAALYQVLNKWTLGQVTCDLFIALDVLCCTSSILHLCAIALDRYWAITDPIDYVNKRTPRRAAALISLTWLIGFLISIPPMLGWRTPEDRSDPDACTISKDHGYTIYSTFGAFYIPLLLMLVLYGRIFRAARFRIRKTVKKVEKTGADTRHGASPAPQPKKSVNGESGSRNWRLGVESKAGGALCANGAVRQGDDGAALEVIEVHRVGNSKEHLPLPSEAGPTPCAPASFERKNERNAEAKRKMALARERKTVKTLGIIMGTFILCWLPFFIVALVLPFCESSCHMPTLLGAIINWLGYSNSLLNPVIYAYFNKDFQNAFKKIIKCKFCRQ
Sequence of Histamine H1 receptor (Homo sapiens) (P35367 whole entry): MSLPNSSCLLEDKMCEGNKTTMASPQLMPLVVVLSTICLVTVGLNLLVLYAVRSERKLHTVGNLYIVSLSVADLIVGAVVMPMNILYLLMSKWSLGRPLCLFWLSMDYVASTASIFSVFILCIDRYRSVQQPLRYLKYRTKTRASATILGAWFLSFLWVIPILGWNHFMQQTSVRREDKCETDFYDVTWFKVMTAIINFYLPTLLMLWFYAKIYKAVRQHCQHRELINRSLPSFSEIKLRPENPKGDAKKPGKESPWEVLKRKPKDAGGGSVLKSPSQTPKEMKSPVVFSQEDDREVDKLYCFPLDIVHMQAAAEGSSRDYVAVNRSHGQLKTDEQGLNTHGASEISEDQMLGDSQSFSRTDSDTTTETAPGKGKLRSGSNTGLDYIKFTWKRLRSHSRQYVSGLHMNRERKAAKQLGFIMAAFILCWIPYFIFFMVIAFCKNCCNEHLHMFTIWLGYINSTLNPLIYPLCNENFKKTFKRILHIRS

As to `COc1ccc2c(c1)CCN1CC2OC1C(F)CCc1ccccc1` (stereo unspecified), the inhibition (in general, the drop in the measured response relative to a control, in per cent) amounted to 0% in the data set listed under Sus scrofa [1], 8% in the data set filed under Homo sapiens, 0% in data set [2] and 0% in [3].

For the compound `CN1CCN(CCc2ccc(Cl)c(Cl)c2)CC1`, the result with Mus musculus was Active.

Regarding `FC(CCN1CCc2ccccc2CC1)Cc1ccccc1` (stereo unspecified), the inhibition in data set [4] was under 50%; in data set [5] it was under 50%; in the data set listed under Sus scrofa [1], 0%; in [9], under 50%; in data set [10], 72%; in [11], under 50%. Also, the inhibition in [12] and in data set [16] was under 50% in each case. For the same compound, the Ki (commonly a measure of affinity in units of concentration, obtained from inhibition or displacement) in [6] is 48 nM; in data set [8], 30 nM; in data set [17] it was over 1000 nM; at Mu-type opioid receptor [18] it was 406 nM; in data set [20], 8 nM; in [25], over 1000 nM. The metabolised at 1 h, 1 µM in data set [7], in data set [13] and in data set [23] was 100% each time. Also, the inhibition at 1 µM on CYP2D6 amounted to 85%. Further, the Activity result with HepG2 [14] and in the data set with HepG2 [15] was “Toxic” in each case. Also, in [19], the midpoint of inhibition, the IC50, lay at 1180 nM. For the same compound, the Stability entry in [21] and in data set [24] was “Stable” throughout. For the same compound, the EC50 – broadly, the concentration needed to bring the measured effect to its halfway point – on Mu-type opioid receptor [22] is over 10 µM.

`COc1ccc2c(c1)CCN(CCCCc1ccccc1)CC2O` (stereo unspecified) registered an inhibition in the data set listed under Sus scrofa [26] of 22%. In data set [8], this compound showed a Ki of 706 nM.
